According to ChEMBL document CHEMBL4330056, “Synthesis and Cytotoxic and Antiviral Profiling of Pyrrolo- and Furo-Fused 7-Deazapurine Ribonucleosides” (J Med Chem, 2018):
Activity calls are given as the source filed them. No cut-off for these calls is given here.

Experiments:
[1] = tested on: CCRF-CEM; test: Inhibition of mitosis in human CCRF-CEM cells assessed Ser10 H3 phosphorylation positive cells at IC50 concentration after 24 hrs by flow cytometry relative to total cell population (reference value: 1.36%); type: functional; set-up: scale not given: the % may be the effect or the level left
[2] = tested on: Coxsackievirus B3; test: Antiviral activity against Human coxsackie B3 Nancy infected in human HeLa cells assessed as inhibited virus-induced cytopathic effect incubated for 2 days by XTT assay; type: functional, organism-based
[3] = tested on: A549; test: Antiproliferative activity against human A549 cells after 3 days by MTS assay; type: functional, cell-based; conditions: A549, 72 h
[4] = tested on: HCT-116; test: Antiproliferative activity against p53 gene knocked out human HCT116 cells after 3 days by MTS assay; type: functional, cell-based; conditions: HCT-116, 72 h
[5] = tested on: CCRF-CEM; test: Inhibition of RNA synthesis in human CCRF-CEM cells assessed as RNA synthesis level at IC50 concentration after 24 hrs by BrU incorporation assay (reference value: 49.89%); type: functional; set-up: scale not given: the % may be the effect or the level left
[6] = Stability in human plasma assessed as compound remaining at 3.3 umol/L after 15 mins by RF-MS analysis relative to control; type: ADME, cell-free; conditions: read-out: Stability
[7] = tested on: Hepatitis C virus; test: Antiviral activity against Hepatitis C virus genotype 1b infected in human Huh-luc replicon cells after 3 days by luciferase assay; type: functional, organism-based, Hepacivirus hominis; conditions: subtype 1b, 72 h
[8] = Chemical stability of the compound assessed as compound remaining after 60 mins relative to control; type: physicochemical; conditions: read-out: Stability
[9] = tested on: BJ; test: Antiproliferative activity against human BJ cells after 3 days by MTS assay; conditions: 72 h
[10] = tested on: CCRF-CEM; test: Induction of cell cycle arrest in human CCRF-CEM cells assessed as accumulation at G0/G1 phase at 5 times IC50 concentration after 24 hrs by propidium iodide-staining based flow cytometry (reference value: 39.70%); type: functional
[11] = tested on: MRC5; test: Antiproliferative activity against human MRC5 cells after 3 days by MTS assay; conditions: MRC5, 72 h
[12] = Effective permeability of the compound at 20 umol/L by PAMPA; type: ADME; conditions: 20 µM
[13] = tested on: HeLa S3; test: Antiproliferative activity against human HeLaS3 cells after 72 hrs by XTT assay; type: functional, cell-based; conditions: HeLa S3, 72 h
[14] = Chemical stability of the compound assessed as compound remaining after 30 mins relative to control; type: physicochemical; conditions: read-out: Stability
[15] = tested on: HCT-116; test: Antiproliferative activity against human HCT116 cells after 3 days by MTS assay; type: functional, cell-based; conditions: HCT-116, 72 h
[16] = tested on: dengue virus type 2; test: Antiviral activity against Dengue virus 2 Thailand/16681/84 infected in African green monkey Vero cells assessed as inhibition of virus replication incubated for 3 days by fluorescence microscopy; type: functional, organism-based
[17] = Stability in human plasma assessed as compound remaining at 3.3 umol/L after 30 mins by RF-MS analysis relative to control; type: ADME, cell-free; conditions: read-out: Stability
[18] = tested on: CCRF-CEM; test: Induction of cell cycle arrest in human CCRF-CEM cells assessed as accumulation at S phase at 5 times IC50 concentration after 24 hrs by propidium iodide-staining based flow cytometry (reference value: 41.08%); type: functional
[19] = tested on: Human orthopneumovirus; test: Antiviral activity against Human respiratory syncytial virus A2 infected in Hep2 cells assessed as reduction in virus-induced cytopathic effect incubated for 4 days by CellTiter-Glo viability reagent based assay; type: functional, organism-based
[20] = tested on: HepG2; test: Antiproliferative activity against human HepG2 cells after 72 hrs by XTT assay; type: functional, cell-based; conditions: HepG2, 72 h
[21] = tested on: CCRF-CEM; test: Induction of cell cycle arrest in human CCRF-CEM cells assessed as accumulation at G2/M phase at 5 times IC50 concentration after 24 hrs by propidium iodide-staining based flow cytometry (reference value: 19.22%); type: functional
[22] = Cytotoxicity against human Hep2 cells assessed as reduction in cell viability after 3 days by CellTiter-Glo assay; type: cell-based; conditions: HEp-2 cells
[23] = tested on: CCRF-CEM; test: Induction of cell cycle arrest in human CCRF-CEM cells assessed as accumulation at subG1 phase at 5 times IC50 concentration after 24 hrs by propidium iodide-staining based flow cytometry (reference value: 3.45%); type: functional
[24] = tested on: CCRF-CEM; test: Inhibition of DNA synthesis in human CCRF-CEM cells assessed as DNA synthesis level at 5 times IC50 concentration after 24 hrs by BrdU incorporation assay (reference value: 43.39%); type: functional; set-up: scale not given: the % may be the effect or the level left
[25] = tested on: HL-60; test: Antiproliferative activity against human HL60 cells after 72 hrs by XTT assay; type: functional, cell-based; conditions: HL-60, 72 h
[26] = Antiproliferative activity against human CEM-DNR-bulk cells after 3 days by MTS assay; conditions: 72 h
[27] = tested on: Hepatitis C virus; test: Antiviral activity against Hepatitis C virus genotype 2a infected in human Huh-luc replicon cells after 3 days by luciferase assay; type: functional, organism-based, Hepacivirus hominis; conditions: subtype 2a, 72 h
[28] = tested on: CCRF-CEM; test: Inhibition of mitosis in human CCRF-CEM cells assessed Ser10 H3 phosphorylation positive cells at 5 times IC50 concentration after 24 hrs by flow cytometry relative to total cell population (reference value: 1.36%); type: functional; set-up: scale not given: the % may be the effect or the level left
[29] = tested on: CCRF-CEM; test: Induction of cell cycle arrest in human CCRF-CEM cells assessed as accumulation at S phase at IC50 concentration after 24 hrs by propidium iodide-staining based flow cytometry (reference value: 41.08%); type: functional
[30] = tested on: CCRF-CEM; test: Induction of cell cycle arrest in human CCRF-CEM cells assessed as accumulation at subG1 phase at IC50 concentration after 24 hrs by propidium iodide-staining based flow cytometry (reference value: 3.45%); type: functional
[31] = Protein binding in human plasma; type: ADME, cell-free; conditions: read-out: PPB (converted)
[32] = target: T1, Adenosine kinase (Homo sapiens, UniProt P55263); test: Substrate activity at recombinant human ADK assessed as compound phosphorylation at 50 uM after 20 mins in presence of [3H]-adenosine by UPLC; type: ADME
T1 sequence (P55263 whole entry): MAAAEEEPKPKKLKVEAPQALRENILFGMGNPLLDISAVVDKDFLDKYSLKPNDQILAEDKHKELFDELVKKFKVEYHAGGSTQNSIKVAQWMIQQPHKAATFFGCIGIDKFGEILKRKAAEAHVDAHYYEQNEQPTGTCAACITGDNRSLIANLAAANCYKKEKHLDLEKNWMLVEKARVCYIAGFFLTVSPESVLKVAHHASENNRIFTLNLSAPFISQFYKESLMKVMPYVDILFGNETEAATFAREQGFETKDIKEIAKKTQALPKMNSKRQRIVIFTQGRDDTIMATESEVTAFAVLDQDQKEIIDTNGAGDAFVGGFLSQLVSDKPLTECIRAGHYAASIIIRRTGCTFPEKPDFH

[33] = Chemical stability of the compound assessed as compound remaining after 120 mins relative to control; type: physicochemical; conditions: read-out: Stability
[34] = tested on: K562; test: Antiproliferative activity against human K562 cells after 3 days by MTS assay; type: functional, cell-based; conditions: K562, 72 h
[35] = Stability in human plasma assessed as compound remaining at 3.3 umol/L after 60 mins by RF-MS analysis relative to control; type: ADME, cell-free; conditions: read-out: Stability
[36] = tested on: CCRF-CEM; test: Antiproliferative activity against human CCRF-CEM cells after 3 days by MTS assay; type: functional, cell-based; conditions: 72 h
[37] = tested on: CCRF-CEM; test: Induction of cell cycle arrest in human CCRF-CEM cells assessed as accumulation at G0/G1 phase at IC50 concentration after 24 hrs by propidium iodide-staining based flow cytometry (reference value: 39.70%); type: functional
[38] = Stability in human plasma assessed as compound remaining at 3.3 umol/L after 120 mins by RF-MS analysis relative to control; type: ADME, cell-free; conditions: read-out: Stability
[39] = tested on: CCRF-CEM; test: Inhibition of DNA synthesis in human CCRF-CEM cells assessed as DNA synthesis level at IC50 concentration after 24 hrs by BrdU incorporation assay (reference value: 43.39%); type: functional; set-up: scale not given: the % may be the effect or the level left
[40] = target: T1, Adenosine kinase; test: Inhibition of recombinant human ADK using [3H]-adenosine as substrate after 20 mins by TLC scanner-based analysis relative to control
Method in brief: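 ADK inhibition: 50 μM adenosine substrate with 10 μM test compound and 97 ng enzyme, 20 min at 37 °C.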

[41] = tested on: CCRF-CEM; test: Induction of cell cycle arrest in human CCRF-CEM cells assessed as accumulation at G2/M phase at IC50 concentration after 24 hrs by propidium iodide-staining based flow cytometry (reference value: 19.22%); type: functional

With `CSc1ncnc2c1c1occc1n2[C@@H]1O[C@H](CO)[C@@H](O)[C@H]1O` the Activity [1] was 1.26%, the Activity [2] was “inactive” and the IC50 [3] was 4860 nM. The IC50 [4] was 210 nM, the Activity [5] was 0.39% and the remaining at 0.25 h, 3.3 µM [6] was 99%. The EC50 [7] was 280 nM, the remaining at 1 h [8] was 99% and the IC50 [9] was 490 nM. For the same compound, the Activity [10] was 33.16%, the IC50 [11] was 9370 nM and the “log(permeability)” value [12] was -5.99. It also gave an IC50 [13] of 2960 nM, a remaining at 0.5 h [14] of 99% and an IC50 [15] of 220 nM. For the same compound, the Activity [16] was “inactive”, the remaining at 0.5 h, 3.3 µM [17] was 99% and the Activity [18] was 53.55%. For the same compound, the Activity [19] was “inactive”, the IC50 [20] was 2010 nM and the Activity [21] was 13.3%. For the same compound, the CC50 at 72 h [22] was over 44400 nM, the Activity [23] was 14.06% and the Activity [24] was 41.8%. For the same compound, the IC50 [25] was 290 nM, the IC50 [26] was 5570 nM and the EC50 [27] was 240 nM. It also gave an Activity [28] of 0.9%, an Activity [29] of 38.26% and an Activity [30] of 6.52%. It also gave a fraction unbound [31] of 0.16, an Activity [32] of 56% and a remaining at 2 h [33] of 96%. The IC50 [34] was 270 nM, the remaining at 1 h, 3.3 µM [35] was 98% and the IC50 [36] was 140 nM. It also gave an Activity [37] of 44.43%, a remaining at 2 h, 3.3 µM [38] of 96% and an Activity [39] of 39.68%. It also gave an IC50 [40] of over 10000 nM and an Activity [41] of 17.31%.
For `Cc1ncnc2c1c1occc1n2[C@@H]1O[C@H](CO)[C@@H](O)[C@H]1O`, the Activity [1] was 1.09%, the Activity [2] was “inactive” and the IC50 [3] was 3190 nM. It also gave an IC50 [4] of 450 nM, an Activity [5] of 21.63% and a remaining at 0.25 h, 3.3 µM [6] of 99%. For the same compound, the EC50 [7] was 280 nM, the remaining at 1 h [8] was 99% and the IC50 [9] was 7730 nM. For the same compound, the Activity [10] was 36.83%, the IC50 [11] was over 50000 nM and the “log(permeability)” value [12] was -6.88. It also gave an IC50 [13] of 2210 nM, a remaining at 0.5 h [14] of 99% and an IC50 [15] of 450 nM. The Activity [16] was “inactive”, the remaining at 0.5 h, 3.3 µM [17] was 99% and the Activity [18] was 59.66%. For the same compound, the Activity [19] was “inactive”, the IC50 [20] was 2120 nM and the Activity [21] was 13.52%. For the same compound, the CC50 at 72 h [22] was over 44400 nM, the Activity [23] was 20.53% and the Activity [24] was 38.88%. The IC50 [25] was 1200 nM, the IC50 [26] was over 50000 nM and the EC50 [27] was 240 nM. The Activity [28] was 0.99%, the Activity [29] was 39.31% and the Activity [30] was 7.62%. The fraction unbound [31] was 0.41, the Activity [32] was 48% and the remaining at 2 h [33] was 96%. For the same compound, the IC50 [34] was 410 nM, the remaining at 1 h, 3.3 µM [35] was 98% and the IC50 [36] was 240 nM. For the same compound, the Activity [37] was 44.57%, the remaining at 2 h, 3.3 µM [38] was 96% and the Activity [39] was 38.11%. It also gave an IC50 [40] of over 10000 nM and an Activity [41] of 16.12%.
With `Cc1ncnc2c1c1c(ccn1C)n2[C@@H]1O[C@H](CO)[C@@H](O)[C@H]1O` the Activity [1] was 1.06%, the Activity [2] was “inactive” and the IC50 [3] was 2080 nM. For the same compound, the IC50 [4] was 330 nM, the Activity [5] was 53.62% and the remaining at 0.25 h, 3.3 µM [6] was 98%. The EC50 [7] was 190 nM, the remaining at 1 h [8] was 93% and the IC50 [9] was 3910 nM. The Activity [10] was 34.66%, the IC50 [11] was 50000 nM and the “log(permeability)” value [12] was -6.87. It also gave an IC50 [13] of 1190 nM, a remaining at 0.5 h [14] of 97% and an IC50 [15] of 330 nM. The Activity [16] was “inactive”, the remaining at 0.5 h, 3.3 µM [17] was 83% and the Activity [18] was 52.19%. The Activity [19] was “inactive”, the IC50 [20] was 1130 nM and the Activity [21] was 13.14%. It also gave a CC50 at 72 h [22] of over 44400 nM, an Activity [23] of 10.99% and an Activity [24] of 59.89%. The IC50 [25] was 1510 nM, the IC50 [26] was over 50000 nM and the EC50 [27] was 120 nM. The Activity [28] was 0.9%, the Activity [29] was 51.03% and the Activity [30] was 5.1%. The fraction unbound [31] was 0.71, the Activity [32] was 42% and the remaining at 2 h [33] was 91%. It also gave an IC50 [34] of 400 nM, a remaining at 1 h, 3.3 µM [35] of 81% and an IC50 [36] of 210 nM. For the same compound, the Activity [37] was 31.75%, the remaining at 2 h, 3.3 µM [38] was 79% and the Activity [39] was 48.49%. The IC50 [40] was over 10000 nM and the Activity [41] was 17.22%.
